Kir21 inh – Kir2.1 (mouse) channel inhibition; P35561; HEK293-Kir2.1, FluxOR thallium flux fluorescence; active compounds read low; B-score at 10 µM; hit rate 0.85% among 310,000;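 active = fluorescence ratio B-score at or below minus 3 SD of library scores, with starting-brightness B-score within 2 SD, cut at about -4.2 in these data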;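 note: channel flux triggered by added potassium and thallium sulfate stimulus; B-score of peak minus minimum fluorescence over baseline after thallium stimulus; more negative B-score means stronger Kir2.1 block with less thallium influx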
KCNK3 inh – human KCNK3 channel inhibition, primary screen | CHO-KCNK3 thallium flux, FluxOR fluorescence; active compounds read low | B-score at 10 µM | hit rate 0.84% among 340,000 | O14649;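 active = B-score under library mean minus 4 SD, starting fluorescence ratio at most library mean plus 5 SD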;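 note: more negative B-score means stronger inhibition of thallium flux through KCNK3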
KCNQ1 act – potentiators or activators of human KCNQ1 potassium channel | B-score at 10 µM | P51787 | AID 2648 | CHO-K1 KCNQ1, thallium flux FluxOR fluorescence; active compounds read high | hit rate 0.35% among 310,000;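 active = fluorescence ratio B-score, a plate-corrected score, at least three library SD, with initial intensity B-score within 5 SD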
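Schedule – 37 °C overnight plating, 90-min dark dye load, 20-min compound pretreatment · System – stable KCNQ1 CHO-K1 line · Probe or stimulus – thallium- and potassium-containing depolarizing buffer · Measured by – kinetic FluxOR fluorescence, 10 s baseline plus 110 s post-stimulus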
KCNQ1 inh – inhibitors of human KCNQ1 potassium channel. P51787. CHO-K1 KCNQ1, FluxOR thallium flux fluorescence; active compounds read high. B-score at 10 µM. hit rate 1.3% among 310,000. AID 2642;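 active = compounds whose thallium flux B-score, printed positive for inhibition, exceeds three library SD while starting fluorescence stays within three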;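 note: channel opened by potassium depolarization with thallium stimulus after 20 min compound exposure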
KCNK9 inh – human KCNK9 channel inhibition | B-score at 10 µM | HEK293 KCNK9, FluxOR thallium flux fluorescence; active compounds read low | AID 488922 | hit rate 1.2% among 310,000 | Q9NPC2;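 active = ratio B-score over 3 SD below the library mean, with starting fluorescence within 5 SD of its mean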;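 note: negative B-score means less thallium flux so channel inhibition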
hERG rescue – hERG (human) protection from proarrhythmic block. CHO-hERG, FluxOR thallium flux, dofetilide IC70 present. Q12809. activation (rescue from dofetilide block), less the hit threshold, % at 10 µM. hit rate 0.51% among 310,000;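 active = activation above the mean of controls blocked by dofetilide plus 5 SD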;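 note: thallium influx through hERG after potassium depolarization seen as dye fluorescence rise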
Target sequence (Q12809 whole entry, looked up): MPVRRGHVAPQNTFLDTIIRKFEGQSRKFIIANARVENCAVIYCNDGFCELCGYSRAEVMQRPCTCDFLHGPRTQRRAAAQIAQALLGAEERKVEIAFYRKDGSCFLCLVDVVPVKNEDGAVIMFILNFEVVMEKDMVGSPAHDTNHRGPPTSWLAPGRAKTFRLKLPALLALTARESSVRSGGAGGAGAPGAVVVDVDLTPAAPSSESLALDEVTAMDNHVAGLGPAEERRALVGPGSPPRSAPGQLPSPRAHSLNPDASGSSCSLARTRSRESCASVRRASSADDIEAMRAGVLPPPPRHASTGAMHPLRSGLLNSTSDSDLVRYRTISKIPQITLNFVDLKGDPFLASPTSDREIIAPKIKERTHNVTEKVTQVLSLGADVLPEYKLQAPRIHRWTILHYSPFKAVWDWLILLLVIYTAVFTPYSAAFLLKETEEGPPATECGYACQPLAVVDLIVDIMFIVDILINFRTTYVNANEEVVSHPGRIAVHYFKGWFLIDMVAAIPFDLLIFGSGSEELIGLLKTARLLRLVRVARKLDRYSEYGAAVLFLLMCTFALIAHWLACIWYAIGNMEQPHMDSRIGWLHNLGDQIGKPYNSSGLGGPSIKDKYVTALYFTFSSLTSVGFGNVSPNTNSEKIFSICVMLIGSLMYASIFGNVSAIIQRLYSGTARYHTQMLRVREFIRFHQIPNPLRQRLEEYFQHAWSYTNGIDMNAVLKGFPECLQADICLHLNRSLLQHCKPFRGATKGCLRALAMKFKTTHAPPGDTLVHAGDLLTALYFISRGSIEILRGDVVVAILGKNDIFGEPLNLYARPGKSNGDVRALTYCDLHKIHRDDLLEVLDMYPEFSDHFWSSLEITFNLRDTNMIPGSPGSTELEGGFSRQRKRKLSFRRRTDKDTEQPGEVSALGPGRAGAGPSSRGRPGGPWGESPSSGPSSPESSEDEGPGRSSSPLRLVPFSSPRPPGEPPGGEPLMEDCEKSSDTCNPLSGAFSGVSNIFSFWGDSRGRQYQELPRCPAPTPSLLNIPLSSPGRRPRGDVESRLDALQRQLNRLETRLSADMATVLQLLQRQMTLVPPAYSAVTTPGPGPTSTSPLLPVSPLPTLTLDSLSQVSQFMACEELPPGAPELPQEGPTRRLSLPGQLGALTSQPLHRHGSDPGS
Large screens that a line does not name were inactive. The list is not random: actives were taken first. Their share in the collection is about 3.7%.

Cc1sc(NC(=O)CSC2=NCCS2)nc1-c1ccccc1	none
Nc1ccc2c(c1)C(=O)C(=O)c1ccccc1-2	hERG rescue 6.9
CC(=O)Nc1ccc(NC(=O)c2c(C)nn(Cc3ccccc3Cl)c2C)cc1	none
CCOc1ccccc1NC(=O)NC(C)c1ccncc1 (centres undefined)	none
CCOC(=O)c1sc2nc(CSc3ccccc3)nc(N3CCC(C(N)=O)CC3)c2c1C	hERG rescue 10.3
CCC(C(=O)NCCCN1CCN(CCCNC(=O)C(CC)c2ccccc2)CC1)c1ccccc1 (centres undefined)	hERG rescue 4.9
COc1ccc(NC2CCCN(C(=O)c3ccc(C(C)=O)cc3)C2)cc1 (centres undefined)	none
CCN1CCN(Cc2ccc(NC(=O)c3ccc(C)c(NC(=O)C(=O)c4c[nH]c5ccccc45)c3)cc2C(F)(F)F)CC1	KCNQ1 inh 12
c1ccc(-c2ccccc2OCCCCn2ccnc2)cc1	Kir21 inh -4.83
CCN(C1CCCCC1)S(=O)(=O)c1cc(C)ccc1OC	none
Cc1ccc(C(=O)N2CC3(C)CN(C(=O)c4ccc(C)cc4)CC(C)(C2)C3=O)cc1	none
COc1ccccc1/C=C/C=C1\Oc2c(ccc(O)c2CN2CCN(CCO)CC2)C1=O	KCNQ1 inh 6, KCNK9 inh -6.83
Cc1ccc(C)c(/C=N/Nc2nc3ccccc3c(=O)n2O)c1	none
Cc1ncc([N+](=O)[O-])n1CC(=O)Nc1ccc(F)cc1	none
Cc1ccc(C(C)NC(=O)c2ccncc2)cc1C (centres undefined)	none
COc1ccc2[nH]c3c(NCc4ccco4)ncnc3c2c1	none (no result: KCNK3 inh)
CC(CC(=O)NC1CCCCC1)S(=O)(=O)c1ccc2c(c1)NC(=O)CO2 (centres undefined)	none
CSCC[C@H](NC(=O)OC(C)(C)C)C(=O)NCC1CCC(C(=O)N[C@@H](Cc2ccccc2)C(=O)O)CC1 (some centres undefined)	none
C(#CCN1CCCC1)CC(c1ccccc1)c1ccccc1	Kir21 inh -10
CCOc1ccc(N2CC(C(=O)Nc3ccc(S(=O)(=O)Nc4nccs4)cc3)CC2=O)cc1 (centres undefined)	none
O=c1oc2cc(Cl)ccc2n1CSc1nc2ccccc2s1	KCNK9 inh -6.6
COc1cc(OC)c(OC)cc1CNC(=O)c1cc(=O)c2ccccc2o1	KCNQ1 act 9
O=C(NC(=S)Nc1cc(C(F)(F)F)ccc1N1CCOCC1)c1ccco1	hERG rescue 5.7
Cc1ccc(C)c(OC(=O)c2cncc(Br)c2)c1	none
N#Cc1ccsc1NC(=O)c1ccc(Cl)c([N+](=O)[O-])c1	KCNQ1 inh 7
CCc1ccccc1NC(=O)c1ccccc1Sc1ccc([N+](=O)[O-])cc1Cl	KCNK9 inh -7.16
Cc1ccc2c(C)c(C(=O)N(Cc3ccc(N(C)C)cc3)C3CCS(=O)(=O)C3)oc2c1 (centres undefined)	none
Cc1nnc(SCC(=O)Nc2cc(C(F)(F)F)ccc2N2CCOCC2)o1	none
O=C(/C=C/c1cn(-c2ccccc2)nc1-c1cccc(Cl)c1)N1CCN(c2ccccn2)CC1	KCNQ1 inh 7
CC(C)OC(=O)CC(=O)CSc1nc2c(c(-c3cccs3)c1C#N)CCC2	none
CCOC(=O)c1c(NC(=O)CSc2nnnn2C)sc(CC)c1C	KCNK9 inh -6.8
CCCCc1c(O)nc(SCC(=O)N2CCCCC2)n(-c2ccccc2C)c1=O	hERG rescue 9.8
CC1CCCN(C(=O)C(Cc2ccccc2)n2cccc2)C1 (centres undefined)	none
Cc1ccc(N(CC(=O)Nc2cc(Cl)ccc2Oc2ccccc2)S(C)(=O)=O)c(C)c1	none
CN(C)CCCNS(=O)(=O)c1ccc(NC2CCCCCC2)c([N+](=O)[O-])c1	KCNQ1 inh 8
CCCC(=O)OCCNc1cc(Sc2nccn2C)c2nonc2c1[N+](=O)[O-]	Kir21 inh -6.3
C[C@H](NC(=O)OC(C)(C)C)c1nnc(SCC(=O)Nc2cccc(Cl)c2)o1	Kir21 inh -4.3
O=C(C[n+]1ccc2ccccc2c1)c1ccc(NC(=O)c2ccccc2)cc1	none
Cc1ccc(-c2cc(-c3ccccc3Cl)c(C#N)c(N)n2)o1	none
CCOC(=O)N1CCN(c2nc(-c3ccccc3)c3cc(C)ccc3n2)CC1	none
COc1ccc(-c2nc(CSCC(=O)NC3CCN(Cc4ccccc4)CC3)c(C)o2)cc1OC	none
O=[N+]([O-])c1cc([N+](=O)[O-])c2c(=Nc3ccccc3)n(-c3ccccc3)n(O)c2c1	KCNK3 inh -9.9, KCNQ1 inh 6
CCn1c(SCC(=O)NC(=O)NCc2ccco2)nc2sc(C)c(C)c2c1=O	KCNQ1 act 12, hERG rescue 9.2
COc1cccc(CN(C)CC(=O)Nc2cccc(S(N)(=O)=O)c2)c1OC	none
CSc1ccc(CN2CCC(Oc3cccc(C(=O)N4CCCC4)c3)CC2)cc1	Kir21 inh -4.6
Cc1ccc(CSc2nnc([C@@H]3CCCN3C(=O)OC(C)(C)C)o2)cc1	Kir21 inh -7.13
COc1ccc(-c2ccc([C@H]3[C@@H]4C=CCC[C@@]4(C)C(=O)N3Cc3ccccc3)c(F)c2)cc1OC	none
C=CCc1cc(Cl)ccc1OCCCNCCO	Kir21 inh -5.44
COc1ccc(C(=O)N/N=C/c2ccccc2OC(=O)c2ccccc2)cc1	KCNK9 inh -14
CN(C)S(=O)(=O)N1CCN(CC(=O)Nc2ccc(F)cc2)CC1	none
CCCCNC(=O)c1ccc(NC(=O)C2CCCO2)cc1 (centres undefined)	hERG rescue 40.2
COc1ccc(OC)c(CCNC(=O)Cn2sc3nc(C)cc(C)c3c2=O)c1	KCNQ1 inh 6 (no result: KCNK3 inh)
Cc1nc2nc(NC(=O)c3ccco3)[nH]n2c(=O)c1C	none
CC(C)CN1C(=O)/C(=C/c2cccs2)NC1=S	KCNQ1 act 55, hERG rescue 49
O=S(=O)(c1ccc(F)cc1)c1snnc1-c1ccccc1	Kir21 inh -14.8
COc1cccc(-c2csc3ncnc(Sc4nnnn4C)c23)c1	none (no result: Kir21 inh, KCNQ1 act, KCNQ1 inh, KCNK9 inh, hERG rescue)
COCCNC(=O)c1onc(CSc2cc(C)cc(C)c2)c1C(=O)O	none
CCOCCCNCc1ccc(OC)cc1	none
Cc1ccc(CN(C)C(=O)CSc2nnc3n2CCCCC3)c(C)c1	none (no result: Kir21 inh, KCNQ1 act, KCNQ1 inh, KCNK9 inh, hERG rescue)
COc1ccc(OC)c(N2CC(O)=C(c3nc4ccccc4s3)C2=N)c1	KCNK9 inh -6.63
Cc1ccc(NC2CCCN(C(=O)CSc3ccccn3)C2)cc1C (centres undefined)	none
CCOc1ccc2ncc(C(=O)c3ccc(OC)cc3)c(N3CCN(CC)CC3)c2c1	none
CCCn1c(=S)[nH]c2sc3c(c2c1=O)CCCC3	KCNQ1 act 43, hERG rescue 48
Cc1ccc(S(=O)(=O)N2c3ccccc3CC2C)cc1 (centres undefined)	none
CC(C)Cn1c(=O)c(C(=O)N/N=C/c2cccc(F)c2)c(O)c2ccccc21	KCNQ1 act 9
CSc1ncc(C(C)=O)c(C)n1	none
Cc1ccc(NC(=S)NCc2ccc3c(c2)OCO3)cc1	none
CCOC(=O)c1cnc(SC)nc1Sc1ccccc1Cl	KCNQ1 inh 6
